Test results as given in ChEMBL document CHEMBL1139673, “Factor VIIa inhibitors: gaining selectivity within the trypsin family” (Bioorg Med Chem Lett, 2006).
pKi: −log10 of the molar value.

Key:
Homo sapiens = organism: Homo sapiens; assay: Selectivity for factor 7a versus trypsin
Outline: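 Apparent Ki (Morrison tight-binding fit) from two chromogenic assays, both at room temperature with substrate at Km and A405 monitored over time. FVIIa: 7 nM factor VII with 11 nM recombinant soluble human tissue factor in Tris pH 7.4, NaCl, 5.0 mM CaCl2, 1.5 mM EDTA, Tween 20, 10% DMSO; CH3SO2-D-CHA-But-Arg-pNA 500 µM. Trypsin: 10 nM, same buffer without CaCl2; Tosyl-Gly-Pro-Lys-pNA 25 µM.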

Coagulation factor VII = biological target: T1, Coagulation factor VII (Homo sapiens, UniProt P08709); assay: Binding affinity to factor 7a
T1 sequence (P08709 whole entry): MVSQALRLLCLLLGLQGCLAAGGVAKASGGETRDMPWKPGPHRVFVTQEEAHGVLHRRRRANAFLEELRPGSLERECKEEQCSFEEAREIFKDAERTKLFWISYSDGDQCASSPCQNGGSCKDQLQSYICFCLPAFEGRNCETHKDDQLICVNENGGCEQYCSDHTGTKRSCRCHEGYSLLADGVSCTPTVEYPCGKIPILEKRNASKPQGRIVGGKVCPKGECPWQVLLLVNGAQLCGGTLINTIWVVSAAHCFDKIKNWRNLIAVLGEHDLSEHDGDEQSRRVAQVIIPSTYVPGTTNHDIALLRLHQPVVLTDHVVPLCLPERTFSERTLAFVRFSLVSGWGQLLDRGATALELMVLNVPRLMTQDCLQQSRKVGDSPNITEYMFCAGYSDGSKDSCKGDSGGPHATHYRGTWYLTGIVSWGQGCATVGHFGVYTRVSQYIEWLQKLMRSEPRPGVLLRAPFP

| Compound | Selectivity ratio (Homo sapiens) | pKi (Coagulation factor VII) |
| --- | --- | --- |
| N=C(N)c1ccc2[nH]c(-c3cc(C(CC(=O)O)C(=O)O)cc(-c4cc(F)cc(F)c4)c3O)nc2c1 (stereo unspecified) | 115 | – |
| N=C(N)c1ccc2[nH]c(-c3cc(C(CC(=O)O)C(=O)O)cc(-c4ccccc4O)c3O)nc2c1 (stereo unspecified) | 1080 | 7.89 |
| N=C(N)c1ccc2nc(-c3cc(C(CC(=O)O)C(=O)O)cc(-c4ccc(F)c(Cl)c4)c3O)[nH]c2c1 (stereo unspecified) | – | 6.89 |
| N=C(N)c1ccc2[nH]c(-c3cc(C(CC(=O)O)C(=O)O)cc(-c4ccc(O)cc4)c3O)nc2c1 (stereo unspecified) | 10 | 6.06 |
| N=C(N)c1ccc2[nH]c(-c3cc(C(CC(=O)O)C(=O)O)cc(-c4cc(Cl)ccc4O)c3O)nc2c1 (stereo unspecified) | 2500 | 8.27 |
| Cc1cccc(NC(=O)Cc2cc(C(CC(=O)O)C(=O)O)cc(-c3nc4cc(C(=N)N)ccc4[nH]3)c2O)c1 (stereo unspecified) | 102 | 7.27 |
| CC(=O)Nc1cccc(-c2cc(C(CC(=O)O)C(=O)O)cc(-c3nc4ccc(C(=N)N)cc4[nH]3)c2O)c1 (stereo unspecified) | – | 6.96 |
| N=C(N)c1ccc2nc(-c3cc(C(CC(=O)O)C(=O)O)cc(-c4ccccc4N)c3O)[nH]c2c1 (stereo unspecified) | – | 6.38 |
| CC(C)c1cccc(-c2cc(C(CC(=O)O)C(=O)O)cc(-c3nc4ccc(C(=N)N)cc4[nH]3)c2O)c1 (stereo unspecified) | – | 7.12 |
| N=C(N)c1ccc2[nH]c(-c3cc(C(CC(=O)O)C(=O)O)cc(-c4ccccc4CO)c3O)nc2c1 (stereo unspecified) | 16 | 6.14 |
| Cc1ccc(-c2cc(C(CC(=O)O)C(=O)O)cc(-c3nc4ccc(C(=N)N)cc4[nH]3)c2O)cc1 (stereo unspecified) | – | 6.38 |
| N=C(N)c1ccc2nc(-c3cc(C(CC(=O)O)C(=O)O)cc(-c4ccccc4[N+](=O)[O-])c3O)[nH]c2c1 (stereo unspecified) | – | 7.66 |
| N=C(N)c1ccc2[nH]c(-c3cc(C(CC(=O)O)C(=O)O)cc(-c4cc(Cl)cc(Cl)c4)c3O)nc2c1 (stereo unspecified) | 98 | – |
| N=C(N)c1ccc2[nH]c(-c3cc(C(CC(=O)O)C(=O)O)cc(-c4cc(Cl)cc(Cl)c4Cl)c3O)nc2c1 (stereo unspecified) | 39 | 6.68 |
| N=C(N)c1ccc2[nH]c(-c3cc(C(CC(=O)O)C(=O)O)cc(-c4ccc(F)c(Cl)c4)c3O)nc2c1 (stereo unspecified) | 34 | – |
| N=C(N)c1ccc2[nH]c(-c3cc(C(CC(=O)O)C(=O)O)cc(-c4cccc(Cl)c4Cl)c3O)nc2c1 (stereo unspecified) | 44 | – |
| N=C(N)c1ccc2nc(-c3cc(C(CC(=O)O)C(=O)O)cc(-c4ccc(Cl)cc4)c3O)[nH]c2c1 (stereo unspecified) | – | 6.36 |
| N=C(N)c1ccc2[nH]c(-c3cc(C(CC(=O)O)C(=O)O)cc(-c4cc(Cl)ccc4Cl)c3O)nc2c1 (stereo unspecified) | 35 | 6.60 |
| N=C(N)c1ccc2[nH]c(-c3cc(C(CC(=O)O)C(=O)O)cc(-c4cc(F)ccc4O)c3O)nc2c1 (stereo unspecified) | 4400 | – |
| N=C(N)c1ccc2[nH]c(-c3cc(C(CC(=O)O)C(=O)O)cc(-c4c(O)cc(Cl)cc4Cl)c3O)nc2c1 (stereo unspecified) | 192 | 7.60 |

| Compound | Selectivity ratio (Homo sapiens) | pKi (Coagulation factor VII) |
| --- | --- | --- |
| N=C(N)c1ccc2[nH]c(-c3cc(C(CC(=O)O)C(=O)O)cc(-c4cc(Cl)cc(Br)c4O)c3O)nc2c1 (stereo unspecified) | 398 | 8.05 |
| N#Cc1ccc(O)c(-c2cc(C(CC(=O)O)C(=O)O)cc(-c3nc4cc(C(=N)N)ccc4[nH]3)c2O)c1 (stereo unspecified) | 2960 | 7.92 |
| CC(C)(C)c1ccc(-c2cc(C(CC(=O)O)C(=O)O)cc(-c3nc4cc(C(=N)N)ccc4[nH]3)c2O)cc1 (stereo unspecified) | 1 | 4.80 |
| N=C(N)c1ccc2[nH]c(-c3cc(C(CC(=O)O)C(=O)O)cc(-c4ccccc4CS)c3O)nc2c1 (stereo unspecified) | 103 | 7.19 |
| N=C(N)c1ccc2[nH]c(-c3cc(C(CC(=O)O)C(=O)O)ccc3O)nc2c1 (stereo unspecified) | 1 | 5.19 |
| COc1ccc(-c2cc(C(CC(=O)O)C(=O)O)cc(-c3nc4cc(C(=N)N)ccc4[nH]3)c2O)cc1 (stereo unspecified) | 1 | 5.65 |
| Cc1ccc(-c2cc(C(CC(=O)O)C(=O)O)cc(-c3nc4cc(C(=N)N)ccc4[nH]3)c2O)cc1 (stereo unspecified) | 8 | – |
| N=C(N)c1ccc2[nH]c(-c3cc(C(CC(=O)O)C(=O)O)cc(-c4cc([N+](=O)[O-])ccc4O)c3O)nc2c1 (stereo unspecified) | 8500 | 8.22 |
| N=C(N)c1ccc2[nH]c(-c3cc(C(CC(=O)O)C(=O)O)cc(-c4ccc(Cl)cc4)c3O)nc2c1 (stereo unspecified) | 2 | – |
| Cc1ccccc1-c1cc(C(CC(=O)O)C(=O)O)cc(-c2nc3cc(C(=N)N)ccc3[nH]2)c1O (stereo unspecified) | 16 | 6.30 |
| N=C(N)c1ccc2[nH]c(-c3cc(C(CC(=O)O)C(=O)O)cc(-c4ccccc4[N+](=O)[O-])c3O)nc2c1 (stereo unspecified) | 25 | – |
| N=C(N)c1ccc2nc(-c3cc(C(CC(=O)O)C(=O)O)cc(-c4cc(Cl)cc(Cl)c4)c3O)[nH]c2c1 (stereo unspecified) | – | 7.57 |
| N=C(N)c1ccc2nc(-c3cc(C(CC(=O)O)C(=O)O)cc(-c4cccc(CO)c4)c3O)[nH]c2c1 (stereo unspecified) | – | 7.68 |
| N=C(N)c1ccc2nc(-c3cc(C(CC(=O)O)C(=O)O)cc(-c4cccc(Cl)c4Cl)c3O)[nH]c2c1 (stereo unspecified) | – | 6.57 |
| N=C(N)c1ccc2[nH]c(-c3cc(C(CC(=O)O)C(=O)O)cc(-c4cc(Cl)cc(Cl)c4O)c3O)nc2c1 (stereo unspecified) | 421 | 7.85 |
| COc1ccc(F)cc1-c1cc(C(CC(=O)O)C(=O)O)cc(-c2nc3cc(C(=N)N)ccc3[nH]2)c1O (stereo unspecified) | 52 | 6.48 |
| COc1ccc(C#N)cc1-c1cc(C(CC(=O)O)C(=O)O)cc(-c2nc3cc(C(=N)N)ccc3[nH]2)c1O (stereo unspecified) | 54 | 6.55 |
| Cc1cc(C)cc(-c2cc(C(CC(=O)O)C(=O)O)cc(-c3nc4cc(C(=N)N)ccc4[nH]3)c2O)c1 (stereo unspecified) | 1080 | 7.54 |
| N=C(N)c1ccc2nc(-c3cc(C(CC(=O)O)C(=O)O)cc(-c4cc(F)cc(F)c4)c3O)[nH]c2c1 (stereo unspecified) | – | 7.17 |

Other lines, results leading:

| Selectivity ratio (Homo sapiens) | pKi (Coagulation factor VII) | Compound |
| --- | --- | --- |
| 91 | 7.13 | N=C(N)c1ccc2[nH]c(-c3cc(C(CC(=O)O)C(=O)O)cc(-c4ccccc4)c3O)nc2c1 (stereo unspecified) |
| 40 | – | CC(C)c1cccc(-c2cc(C(CC(=O)O)C(=O)O)cc(-c3nc4cc(C(=N)N)ccc4[nH]3)c2O)c1 (stereo unspecified) |
| 118 | – | CC(=O)Nc1cccc(-c2cc(C(CC(=O)O)C(=O)O)cc(-c3nc4cc(C(=N)N)ccc4[nH]3)c2O)c1 (stereo unspecified) |
| 51 | 6.92 | N=C(N)c1ccc2[nH]c(-c3cc(C(CC(=O)O)C(=O)O)cc(-c4cccc(OC(F)F)c4)c3O)nc2c1 (stereo unspecified) |
| 197 | 7.48 | CC(=O)c1cccc(-c2cc(C(CC(=O)O)C(=O)O)cc(-c3nc4cc(C(=N)N)ccc4[nH]3)c2O)c1 (stereo unspecified) |
| 18 | 6.11 | N=C(N)c1ccc2[nH]c(-c3cc(C(CC(=O)O)C(=O)O)cc(-c4cccc(CN)c4)c3O)nc2c1 (stereo unspecified) |
| 31 | 6.26 | N=C(N)c1ccc2[nH]c(-c3cc(C(CC(=O)O)C(=O)O)cc(-c4cccnc4)c3O)nc2c1 (stereo unspecified) |
| 268 | – | N=C(N)c1ccc2[nH]c(-c3cc(C(CC(=O)O)C(=O)O)cc(-c4cccc([N+](=O)[O-])c4)c3O)nc2c1 (stereo unspecified) |
| 99 | 7.06 | N=C(N)c1ccc2[nH]c(-c3cc(C(CC(=O)O)C(=O)O)cc(-c4cccc(O)c4)c3O)nc2c1 (stereo unspecified) |
| 59 | 7.18 | N=C(N)c1ccc2[nH]c(-c3cc(C(CC(=O)O)C(=O)O)cc(-c4cccc(Cl)c4)c3O)nc2c1 (stereo unspecified) |
| 1790 | 8.00 | N=C(N)c1ccc2[nH]c(-c3cc(C(CC(=O)O)C(=O)O)cc(-c4cc(N)ccc4O)c3O)nc2c1 (stereo unspecified) |
| 250 | 7.44 | N=C(N)c1ccc2[nH]c(-c3cc(C(CC(=O)O)C(=O)O)cc(-c4cccc(N)c4)c3O)nc2c1 (stereo unspecified) |
| 41 | – | N=C(N)c1ccc2[nH]c(-c3cc(C(CC(=O)O)C(=O)O)cc(-c4ccccc4N)c3O)nc2c1 (stereo unspecified) |
| 108 | – | Cc1cccc(-c2cc(C(CC(=O)O)C(=O)O)cc(-c3nc4cc(C(=N)N)ccc4[nH]3)c2O)c1 (stereo unspecified) |
| 216 | – | N=C(N)c1ccc2[nH]c(-c3cc(C(CC(=O)O)C(=O)O)cc(-c4cccc(CO)c4)c3O)nc2c1 (stereo unspecified) |
| – | 7.42 | Cc1cccc(-c2cc(C(CC(=O)O)C(=O)O)cc(-c3nc4ccc(C(=N)N)cc4[nH]3)c2O)c1 (stereo unspecified) |
| 71 | 7.11 | N#Cc1cccc(-c2cc(C(CC(=O)O)C(=O)O)cc(-c3nc4cc(C(=N)N)ccc4[nH]3)c2O)c1 (stereo unspecified) |
